According to publication PMC6263297 (Drug Design, Development and Therapy, 2018):
Where two headings read alike, the source gives them in different places.

Legend:
[1] = Safety assessment: treatment-related adverse events; assay type: in vivo, human (healthy Chinese volunteers)
Method in brief: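 The same 12 volunteers received three single-dose periods (0.25, 0.375, 0.5 mg orally after >10 h fast, 10-day washouts), then 0.375 mg once daily for 11 days. Adverse events were collected by interview and monitoring and graded for relation to treatment (probably/possibly). Vital signs, physical examination, clinical laboratory tests and ECG were done at screening and at study completion.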

[2] = cited from earlier work
patients with asthma = conditions: oral 0.10, 0.25, and 0.50 mg once daily; cited from earlier work
[3] = cited from earlier work; remark: listed apart in the source
[4] = tested on: acute exacerbations of COPD; conditions: treated over 4 weeks; cited from earlier work
PDE4 enzyme = conditions: in vitro; cited from earlier work
[5] = assay type: in vivo, human (healthy Chinese volunteers); conditions: single doses over the range 0.25–0.50 mg
[6] = single and multiple oral doses, all subjects
[7] = single- and multiple-dose studies together
[8] = after receiving 0.5 mg roflumilast

O=C(Nc1c(Cl)cncc1Cl)c1ccc(OC(F)F)c(OCC2CC2)c1 [Roflumilast]
number of TRAEs reported ([1]; 0.25 mg single dose): Seven
number of TRAEs reported ([1]; 0.375 mg multiple doses): 25
serious adverse events ([1]; across the trial): no serious adverse events
overall safety and tolerability ([1]; healthy Chinese volunteers, single doses 0.25–0.5 mg and multiple doses 0.375 mg): safe and well-tolerated
Any adverse event: number of subjects (%) reporting TRAEs ([1]; multiple doses 0.375 mg (n=12)): 12 subjects (%)
number of TRAEs of moderate degree ([1]; presenting as acute gastroenteritis): one
number of TRAEs of severe degree ([1]; presenting as diarrhea): one
Diarrhea, share of subjects [1, 6]: 30.8%
Dizziness, share of subjects [1, 6]: 53.8%
Elevated creatine kinase level, share of subjects [1, 6]: 15.4%
Elevated total bilirubin level, share of subjects [1, 6]: 15.4%
Headache, share of subjects [1, 6]: 23.1%
Nausea, share of subjects [1, 6]: 53.8%
Upper respiratory tract infection, share of subjects [1, 6]: 23.1%
number of TRAEs of mild degree [1, 7]: Forty-six
total number of treatment-related adverse events [1, 7]: 48
number of AEs reported ([2]; 15 subjects after receiving 0.5 mg roflumilast): 59
Abdominal discomfort, share of subjects [2, 8]: 20%
Headache, share of subjects [2, 8]: 46.7%
Nausea, share of subjects [2, 8]: 20%
subjects who exited the study because of AEs ([2]; of 19 subjects, erectile dysfunction, visual flicker, blurred vision): 2 subjects
effect on forced expiratory volume in 1 second (patients with asthma): statistically significant effects with dose-related increases from baseline
effective half-life (t1/2) ([3]; after dosing of 0.5 mg roflumilast): 8 to 31 h
effect of food intake on Cmax (decrease) ([3]; food intake): ~ 40%
effect of food intake on Tmax (delay) ([3]; food intake): 1 h
effect of food intake on the total inhibitory activity of PDE4 ([3]; food intake): does not affect
percentage of sputum neutrophils [4]: statistically significant greater reduction
sputum myeloperoxidase concentration [4]: statistically significant greater reduction
potency upon inhibition of the PDE4 enzyme relative to roflumilast N-oxide (PDE4 enzyme): three times more potent
mean t1/2 over the three single-dose groups [5]: ~ 20 hours
